Laboratory results as given in PubChem BioAssay.
Results filed as inconclusive are left out.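 How the source made its calls, unless noted: active means growth inhibition above 25% in both replicates, a cutoff set 3 SD above the mean; inconclusive means above 25% in only one replicate; inactive means the rest.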

Legend:
[1] = OD615 S. cerevisiae growth inhibition, permissive medium, pilot counter-assay, permissive growth control for S. cerevisiae lifespan shortening project (AID 705); settings: OD615, 24 h, at 10 µM, active compounds read high
Procedure, shortened: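 System – S. cerevisiae with engineered DeaD lifespan system · Buffer or medium – SC raffinose/galactose permissive medium · Schedule – cells pre-grown 4 h, then 24 h compound exposure, 30 °C humidified · Technique – culture turbidity as optical density at 615 nm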

[2] = Restrictive medium S. cerevisiae growth inhibition, OD615, pilot screen of yeast lifespan reduction project, restrictive growth control (AID 706;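 active means growth inhibition above a set limit, 3 SD over mean compound inhibition, in both replicates, cut at about 43% in these data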;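 further: modified DeaD lifespan yeast strain shifted to restrictive glucose medium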); settings: OD615, 48 h, at 10 µM, active compounds read high
Procedure, shortened: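 Material: engineered S. cerevisiae DeaD strain / Medium: glucose-based CSMM-D restrictive medium / Compound: single dose of 10 µM compound final, 0.25% DMSO / Timing: 4 h pre-incubation, 48 h exposure at 30 °C / Technique: OD615 absorbance reading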

[3] = viability gain of MRP-1-high H69AR cells under doxorubicin, pilot screen, MRP-1 activator project, CellTiter-Glo, duplicate (AID 807;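 active means viability increase at or above a cutoff of the median across tested compounds plus 3 SD, cut at about 8.5% in these data, passing the limit was not always enough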;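 further: compound pretreatment 18-22 h then 72 h combined with doxorubicin; 0% = doxorubicin alone and 100% = vehicle without doxorubicin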); settings: H69AR viability with doxorubicin, CellTiter-Glo luminescence; at 10 µM; active compounds read high
[4] = growth suppression of beta-catenin knockout HCT116, pilot screen, human colon tumor cells (AID 823;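 active means cell viability at or below a set limit in both duplicate runs, the limit being the all-compound median minus 4 SD, cut at about 23% in these data, passing the limit was not always enough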;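 further: 0% = wells killed by 20 µM Hyamine and 100% = untreated DMSO cell wells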); settings: CellTiter-Glo, 60 h, at 10 µM, active compounds read low
[5] = growth suppression of PTEN-deleted HCT116, pilot screen, cell-based, HCT116 clonal line, CellTiter-Glo (AID 824;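 active means viability at or below 27.92% in each of two runs, the all-compound median minus 4 SD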;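 further: 0% = 20 µM Hyamine control and 100% = vehicle cell control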); settings: 60 h, at 10 µM, active compounds read low
[6] = inhibitors of the yeast RAM network, pilot screen, dse1pr::URA3 reporter, 5-FOA selection (AID 869;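 active means inhibition over a set limit, the all-compound mean plus 3 SD, in both replicate runs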;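 further: 0% = DMSO wells with no growth and 100% = 10 µM 1-NA-PP1 with full growth; RAM network block rescues cells from 5-FOA so hits raise OD615 growth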); settings: S. cerevisiae dse1pr::URA3 5-FOA growth, OD615, 2 d; at 10 µM; active compounds read high; strain carries analog-sensitive mutant Cbk1 kinase
[7] = RAM signaling pathway blockade in yeast – S. cerevisiae, Pdr1DBD-CYC8 efflux-inhibited sensitized strain, primary screen (AID 1298;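 active means RAM network inhibition above 8.4% in each of two replicates, 3 SD over the compound average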;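 further: 0% = DMSO untreated cells without growth and 100% = 10 µM 1-NA-PP1 full growth; higher means more yeast growth rescued from 5-FOA killing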); settings: S. cerevisiae cbk1-as DSE1-URA3 strain, 5-FOA growth OD615, 2 d; at 50 µM; active compounds read high

O=C(c1nnc(Cc2ccc(Cl)cc2)o1)N1CCc2ccccc2C1
inactive: growth inhibition [1] -7.83% | growth inhibition [2] 7.34% | viability increase [3] 3.24% | viability [4] 103% | viability [5] 107% | inhibition [6] 0.135% | RAM network inhibition [7] 4.39%

CCN1CCN(C(=O)C2CCN(Cc3nc(-c4ccc(Cl)cc4)oc3C)CC2)CC1
inactive: growth inhibition [1] -10.7% | growth inhibition [2] -25% | viability increase [3] -2.66% | viability [4] 85.8% | viability [5] 79.7% | inhibition [6] 2.88% | RAM network inhibition [7] 2.86%

CN(C)S(=O)(=O)c1ccc(C(=O)OCCCN=C2NS(=O)(=O)c3ccccc32)cc1
inactive: growth inhibition [1] -13% | growth inhibition [2] -15.2% | viability increase [3] 0.05% | viability [4] 109% | viability [5] 102% | inhibition [6] 0.955% | RAM network inhibition [7] 2.94%

CCOC(=O)N1CCC(NC(=O)c2cc3ccccn3n2)CC1
inactive: growth inhibition [1] 1.83% | growth inhibition [2] 1.79% | viability increase [3] 0.34% | viability [4] 97.5% | viability [5] 101% | inhibition [6] 1.8% | RAM network inhibition [7] 0.26%

COc1ccc(OC)c2sc(NC(=O)c3ccc(S(=O)(=O)N(C)C)cc3)nc12
inactive: growth inhibition [1] -19.3% | growth inhibition [2] -17.2% | viability increase [3] -5.45% | viability [4] 72.9% | viability [5] 68.9% | inhibition [6] 3.56% | RAM network inhibition [7] 6.48%

Cc1ccc(/C=N/n2c(C)nnc2C)cc1
inactive: growth inhibition [1] -5.29% | growth inhibition [2] -2.88% | viability increase [3] -1.74% | viability [4] 87.4% | viability [5] 99.1% | inhibition [6] 0.135% | RAM network inhibition [7] 0.41%

Cc1ccc(-n2nc(C)c3c2OC(N)=C(C#N)C3c2cccs2)cc1 (stereo unspecified)
inactive: growth inhibition [1] -14.8% | growth inhibition [2] -26.3% | viability increase [3] -3.41% | viability [4] 90.5% | viability [5] 88.5% | inhibition [6] 1.91% | RAM network inhibition [7] 0.52%

Oc1cc(Cc2ccccc2)cnc1CN1CCCCC1
inactive: growth inhibition [1] -10.9% | growth inhibition [2] 2.06% | viability increase [3] -1% | viability [4] 95.6% | viability [5] 98% | inhibition [6] 0.305% | RAM network inhibition [7] 3.35%

CC1Cc2ccccc2C(=O)N1 (stereo unspecified)
inactive: growth inhibition [1] 0.58% | growth inhibition [2] 11.4% | viability increase [3] 0.15% | viability [4] 106% | viability [5] 99% | inhibition [6] 0.36% | RAM network inhibition [7] 3.5%

O=C1C(C=NCCCN2CCOCC2)=C(O)c2ccccc21
inactive: growth inhibition [1] -1.9% | growth inhibition [2] 10.5% | viability increase [3] -4.78% | viability [4] 98.6% | viability [5] 90.2% | inhibition [6] 0.71% | RAM network inhibition [7] 5.89%

NC(=O)c1ccc(N2CCCCC2)c(N2C(=O)C3C4C=CC(C4)C3C2=O)c1 (stereo unspecified)
inactive: growth inhibition [1] 0.39% | growth inhibition [2] -4.49% | viability increase [3] -2.98% | viability [4] 101% | viability [5] 92.6% | inhibition [6] 0.92% | RAM network inhibition [7] 3.75%

CC(=O)N1CCN(CCN=CC2=C(O)CC(c3cccs3)CC2=O)CC1 (stereo unspecified)
inactive: growth inhibition [1] -6.7% | growth inhibition [2] -2.31% | viability increase [3] -0.76% | viability [4] 93.1% | viability [5] 103% | inhibition [6] -0.455% | RAM network inhibition [7] -0.41%

Cc1cc(N2CCCC2)n2nc(C)nc2n1
inactive: growth inhibition [1] -10.1% | growth inhibition [2] -17.2% | viability increase [3] -0.52% | viability [4] 102% | viability [5] 101% | inhibition [6] 1.88% | RAM network inhibition [7] 1.98%

COc1ccc(N(CC(=O)N2CCc3ccccc3C2)S(=O)(=O)c2c(C)[nH]c(=O)[nH]c2=O)cc1
inactive: growth inhibition [1] -5.04% | growth inhibition [2] -13% | viability increase [3] -1.83% | viability [4] 110% | viability [5] 99.5% | inhibition [6] 2.77% | RAM network inhibition [7] 3.41%

Cc1cc(N2C(=O)CC(Cc3ccccc3)C2=O)no1 (stereo unspecified)
inactive: growth inhibition [1] -6.49% | growth inhibition [2] -11.5% | viability increase [3] 1.08% | viability [4] 103% | viability [5] 103% | inhibition [6] 1.55% | RAM network inhibition [7] 2.8%

CCCN1CCN(CCCNC(=O)Cn2cc3c(n2)CCCC3)CC1
inactive: growth inhibition [1] -3.77% | growth inhibition [2] -2.67% | viability increase [3] -0.96% | viability [4] 101% | viability [5] 91% | inhibition [6] 0.27% | RAM network inhibition [7] 3.05%

CC(C)n1c(=O)[nH]c2ccccc21
inactive: growth inhibition [1] -18.3% | growth inhibition [2] -9.29% | viability increase [3] -4.28% | viability [4] 89% | viability [5] 89.8% | inhibition [6] 0.575% | RAM network inhibition [7] 2.88%

Cn1c2c(c(=O)n(C)c1=O)C1c3ccccc3OCC1C(C)(C)O2 (stereo unspecified)
inactive: growth inhibition [1] -15.4% | growth inhibition [2] -19.5% | viability increase [3] -2.46% | viability [4] 98.7% | viability [5] 96.1% | inhibition [6] -0.05% | RAM network inhibition [7] 0.68%
